Activity calls are given as the source filed them. The calls are words filed in the database; no cut-off is given here.
Key:
HeLa [1] = assay: Induction of p21 expression in human HeLa cells at 1 uM after 24 hrs by Western blotting; type: functional, cell-based
How it was run: (§1)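 HeLa S3 cells were grown in DMEM with 10% heat-inactivated FBS and treated for 24 h. Cells were sonicated in ice-cold pH 7.5 HEPES IP buffer with protease inhibitors. Extracts were separated by SDS-PAGE, blotted to PVDF and probed with anti-p16, anti-p21 and anti-p27 antibodies, with chemiluminescent detection.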

HeLa [2] = assay: Induction of p16 expression in human HeLa cells at 1 uM after 24 hrs by Western blotting; type: functional, cell-based; how it was run: as §1
HeLa [3] = assay: Induction of p27 expression in human HeLa cells at 1 uM after 24 hrs by Western blotting; type: functional, cell-based; how it was run: as §1
[4] = test system: SF3B1/SF3B2/SF3B3 (Homo sapiens); assay: Displacement of Ac-SSA from SF3b SAP155/SAP145/SAP130 complex in human HeLa cells by competition binding assay
HeLa [5] = assay: Induction of beta-actin expression in human HeLa cells at 100 ng/ml after 14 hrs by Western blotting; type: functional, cell-based
[6] = target: T1, Splicing factor 3B subunit 3 (Homo sapiens) (UniProt Q15393); assay: Binding affinity to SAP130 in human HeLa cells assessed as inhibition of FLAG-tagged beta globin splicing at 100 ng/ml after 12 hrs by RT-PCR analysis; type: cell-based
T1 sequence (whole entry): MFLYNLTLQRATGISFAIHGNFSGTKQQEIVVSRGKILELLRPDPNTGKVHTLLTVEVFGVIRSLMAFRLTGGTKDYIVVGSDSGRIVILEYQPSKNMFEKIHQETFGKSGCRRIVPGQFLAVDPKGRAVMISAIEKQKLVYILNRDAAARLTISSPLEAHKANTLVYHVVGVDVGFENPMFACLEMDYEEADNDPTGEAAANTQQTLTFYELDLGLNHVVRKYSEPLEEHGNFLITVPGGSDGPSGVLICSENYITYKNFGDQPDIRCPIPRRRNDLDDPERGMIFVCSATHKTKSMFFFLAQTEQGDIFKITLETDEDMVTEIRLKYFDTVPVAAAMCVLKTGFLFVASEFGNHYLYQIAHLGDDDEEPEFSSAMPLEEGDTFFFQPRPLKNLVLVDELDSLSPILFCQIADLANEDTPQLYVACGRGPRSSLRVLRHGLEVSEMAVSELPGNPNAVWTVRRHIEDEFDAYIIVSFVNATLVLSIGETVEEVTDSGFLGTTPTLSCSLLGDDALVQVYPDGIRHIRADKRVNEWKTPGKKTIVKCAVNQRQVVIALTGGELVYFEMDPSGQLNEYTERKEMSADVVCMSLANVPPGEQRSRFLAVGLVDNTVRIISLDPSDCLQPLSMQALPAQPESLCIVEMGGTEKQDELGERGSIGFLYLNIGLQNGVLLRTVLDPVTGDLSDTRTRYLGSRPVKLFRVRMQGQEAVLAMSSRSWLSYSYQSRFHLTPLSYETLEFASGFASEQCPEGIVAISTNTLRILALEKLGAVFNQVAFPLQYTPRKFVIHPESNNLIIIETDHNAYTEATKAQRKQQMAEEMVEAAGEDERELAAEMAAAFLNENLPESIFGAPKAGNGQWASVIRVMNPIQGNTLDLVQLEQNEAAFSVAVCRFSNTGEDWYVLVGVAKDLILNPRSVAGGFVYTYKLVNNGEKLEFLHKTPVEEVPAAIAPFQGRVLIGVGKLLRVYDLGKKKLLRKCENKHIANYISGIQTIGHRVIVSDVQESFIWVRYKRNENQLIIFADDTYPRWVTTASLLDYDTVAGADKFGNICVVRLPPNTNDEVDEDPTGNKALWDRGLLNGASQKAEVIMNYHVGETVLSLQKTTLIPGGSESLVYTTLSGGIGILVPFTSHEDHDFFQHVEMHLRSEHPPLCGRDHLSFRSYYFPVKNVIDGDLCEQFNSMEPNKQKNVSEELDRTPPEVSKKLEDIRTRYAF

HeLa [7] = assay: Induction of subcellular localization of SC35 in human HeLa cells at 100 ng/ml after 3 hrs; type: functional, cell-based
How it was run: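 HeLa cells treated with SSA (100 ng ml-1, 3 h) or MeOH. Fixed in 3% formaldehyde, permeabilized with 1% Triton X-100, blocked with 5% FBS-PBS. Stained with anti-SC35 and an Alexa 488 anti-mouse secondary; fluorescence microscopy at 100×.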

[8] = target: T1, Splicing factor 3B subunit 3 (Homo sapiens); assay: Binding affinity to SAP130 in human HeLa cells assessed as inhibition of IkappaBalpha pre-mRNA splicing between exon 1 and exon 4 at […] after 12 hrs by RT-PCR analysis; type: cell-based
HeLa [9] = assay: Induction of truncated p27 expression in SAP145-targeting siRNA-transfected human HeLa cells; type: functional, cell-based
How it was run: (§2)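 HeLa cells transfected with siRNA against SAP155, SAP145 or SAP130 using DharmaFECT 1. Knockdown and the truncated p27* form detected by western blotting of cell extracts.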

[10] = Half life of the compound in culture medium by HPLC analysis; type: physicochemical
[11] = target: Cyclin-dependent kinase 2 (Homo sapiens) (UniProt P24941); assay: Induction of CDK2 in HEK293T cells transfected with FLAG-tagged p27 at 190 nM by Western blot analysis; type: cell-based; settings: HEK-293T
How it was run: (§3)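 HEK 293T cells were transfected with pcDNA3.1, FLAG-p27 or FLAG-p27*, or were treated with MeOH, FR901464 (20, 200 nM) or SSA (190 nM). CDK2 was immunoprecipitated and its kinase activity read by autoradiography with histone H1 and (gamma-32P)ATP. Associated proteins were detected by western blotting.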

[12] = target: T1, Splicing factor 3B subunit 3 (Homo sapiens); assay: Binding affinity to SAP130 assessed as inhibition of radio labeled IgM pre-mRNA splicing after 1 hr by autoradiography
How it was run: (§4)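 32P-labelled, m7G-capped in vitro-transcribed pre-mRNA substrate; beta-globin (exon 1 177 nt, intron 130 nt, exon 2 148 nt) or IgM (exon C3 154 nt, intron 107 nt, exon C4 119 nt). HeLa nuclear extract preincubated with SSA (19, 58, 95, 190 nM) or methanol for 1 h at 4 °C. Splicing then run 90 min at 30 °C in 20 µl. RNA resolved on denaturing urea-PAGE; autoradiography.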

HEK-293T [13] = assay: Induction of intron translation of HA-tagged truncated p27 gene in HEK293T cells at 100 ng/ml for 14 hrs; type: functional, cell-based; settings: Homo sapiens
How it was run: (§5)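 HEK 293T cells transfected (Lipofectamine 2000) with the p27-int-HA reporter. Correct splicing yields p27-Myc; translated intron yields p27*-HA. Cells treated with or without SSA at 100 ng ml-1 for 14 h. Myc- and HA-tagged products detected by western blotting.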

[14] = target: T1, Splicing factor 3B subunit 3 (Homo sapiens); assay: Binding affinity to SAP130 in human HeLa cells assessed as inhibition of beta-actin mRNA splicing at 100 ng/ml after 6 hrs by RT-PCR analysis; type: cell-based
How it was run: (§6)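 HeLa cells treated 6 h with 100 ng ml-1 SSA or methanol. Total RNA isolated with TRIzol and reverse transcribed with M-MLV reverse transcriptase. PCR primers designed to detect intron-containing transcripts.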

[15] = target: T1, Splicing factor 3B subunit 3 (Homo sapiens); assay: Binding affinity to SAP130 assessed as inhibition of radio labeled beta-globin pre-mRNA splicing after 1 hr by autoradiography; how it was run: as §4
[16] = target: Cyclin-dependent kinase 2 (Homo sapiens) (UniProt P24941); assay: Induction of CDK2 in HEK293T cells transfected with FLAG-tagged truncated p27 at 190 nM by Western blot analysis; type: cell-based; settings: HEK-293T; how it was run: as §3
[17] = target: T1, Splicing factor 3B subunit 3 (Homo sapiens); assay: Binding affinity to SAP130 in human HeLa cells assessed as inhibition of p27 pre-mRNA splicing between exon 1 and intron 2 at […] after 12 hrs by RT-PCR analysis; type: cell-based
[18] = target: T1, Splicing factor 3B subunit 3 (Homo sapiens); assay: Binding affinity to SAP130 in human HeLa cells assessed as inhibition of p27 mRNA splicing at 100 ng/ml after 6 hrs by RT-PCR analysis; type: cell-based; how it was run: as §6
[19] = target: T1, Splicing factor 3B subunit 3 (Homo sapiens); assay: Binding affinity to SAP130 in human HeLa cells assessed as inhibition of p27 pre-mRNA splicing between exon 1 and exon 2 at […] after 12 hrs by RT-PCR analysis; type: cell-based
HeLa [20] = assay: Induction of beta-tubulin expression in human HeLa cells at 100 ng/ml after 14 hrs by Western blotting; type: functional, cell-based
[21] = target: T1, Splicing factor 3B subunit 3 (Homo sapiens); assay: Binding affinity to SAP130 in human HeLa cells assessed as inhibition of beta-tubulin mRNA splicing at 100 ng/ml after 6 hrs by RT-PCR analysis; type: cell-based; how it was run: as §6
HeLa [22] = assay: Induction of subcellular localization of SAP155 in SAP155-targeting siRNA-transfected human HeLa cells after 3 days; type: functional, cell-based
HeLa [23] = assay: Induction of truncated p27 expression in SAP155-targeting siRNA-transfected human HeLa cells; type: functional, cell-based; how it was run: as §2
HEK-293T [24] = assay: Induction of intron translation of Myc-tagged p27 gene in HEK293T cells at 100 ng/ml for 14 hrs by Western blotting; type: functional, cell-based; settings: Homo sapiens; how it was run: as §5
HeLa [25] = assay: Induction of truncated p27 expression in SAP130-targeting siRNA-transfected human HeLa cells; type: functional, cell-based; how it was run: as §2
HeLa [26] = assay: Induction of subcellular localization of SAP145 in SAP145-targeting siRNA-transfected human HeLa cells after 3 days; type: functional, cell-based
HeLa [27] = assay: Induction of subcellular localization of poly(A) RNA in human HeLa cells at 100 ng/ml after 3 hrs using digoxigenin-labeled oligo-Dt probe; type: functional, cell-based
How it was run: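 HeLa cells treated with SSA (100 ng ml-1, 3 h) or MeOH. Fixed in 3% formaldehyde 15 min; permeabilized with 0.5% Triton X-100 on ice. Hybridized at 42 °C with 3'-digoxigenin oligo-dT in 2× SSC, 20% formamide, 1 mg ml-1 tRNA, 10% dextran sulfate. Washed; detected with anti-digoxigenin then FITC anti-mouse IgG.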

SMILES: CC(/C=C/C(=O)NO)=C\[C@@H](C)C(=O)c1ccc(N(C)C)cc1
- Activity (HeLa [1]): Active
- Activity (HeLa [2]): Active
- Activity (HeLa [3]): Active

SMILES: CO[C@]1(C)C[C@@]2(CO2)[C@H](O)[C@@H](/C=C/C(C)=C/C[C@@H]2O[C@H](C)[C@H](NC(=O)/C=C\[C@H](C)OC(C)=O)C[C@@H]2C)O1
- Activity [4]: Active
- Activity (HeLa [5]): Active
- Activity [6]: Active
- Activity (HeLa [7]): Active
- Activity [8]: Active
- Activity (HeLa [9]): Active
- half-life [10]: 6 min
- Activity [11]: inactive
- inhibition [12]: Active
- Activity (HEK-293T [13]): Active
- inhibition [14]: Active
- Activity [15]: Dose-dependent effect
- Activity [16]: inactive
- Activity [17]: Active
- inhibition [18]: Active
- Activity [19]: Active
- Activity (HeLa [20]): Active
- inhibition [21]: Active
- Activity (HeLa [22]): Active
- Activity (HeLa [23]): Active
- Activity (HEK-293T [24]): Active
- Activity (HeLa [25]): Active
- Activity (HeLa [26]): Active
- Activity (HeLa [27]): Active

Reference: ChEMBL document CHEMBL1221204, “Spliceostatin A targets SF3b and inhibits both splicing and nuclear retention of pre-mRNA” (Nat Chem Biol, 2007)
